Sampled rows, rich in hits. Any-hit rate of the full collection: about 4.3%.
BB579 growth dn: yeast BB579 growth reduction in restrictive medium | S. cerevisiae BB579 growth, OD615, 48 h | inhibition, % at 10 µM | 140,000 compounds, 0.51% hits | AID 804;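 active = inhibition above a set limit, 3 SD over the mean compound inhibition, cut at about 44% in these data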
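System: Saccharomyces cerevisiae DeaD strain BB579, replicative lifespan model yeast | Buffer or medium: Restrictive glucose-based CSMM-D medium | Times: 4 h preincubation and 48 h exposure at 30 °C | Detection: OD615 turbidity measurement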
WT yeast gro inh: growth inhibition of WT yeast, mitochondrial fusion screen; mitochondrial fusion phenotypic screen, WT strain; inhibition, % at 10 µM; 190,000 compounds, 2.1% hits; AID 1362; in the data active = inhibition above about 58%; tested in S. cerevisiae
RAM inhibit: inhibitors of the yeast RAM network; 190,000 compounds, 1.8% hits; inhibition, % at 50 µM; S. cerevisiae dse1pr::URA3 reporter, 5-FOA growth OD615, 2 d; analog-sensitive cbk1-as2 kinase mutant strain;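 active = inhibition above a set limit, 3 SD over mean compound inhibition, cut at about 8.4% in these data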;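 also: inhibition rescues growth on 5-FOA so higher OD means more RAM inhibition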
Yeast life ext: yeast lifespan extension | S. cerevisiae growth with nicotinamide, OD615; deaD strain in restrictive glucose medium | inhibition of the nicotinamide effect, % at 10 µM | 130,000 compounds, 0.68% hits;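 active = inhibition above a set limit, placed 3 SD over the median of all compounds, cut at about 26% in these data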
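assay system = DeaD-strain S. cerevisiae | buffer or medium = restrictive glucose medium | reagent = 1.5 mM nicotinamide | compound = 10 µM single point, 0.25% DMSO | incubation = 48 h compound exposure at 30 °C, humidified | signal = OD615 measurement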
Each line names hits and unclear results; the compound was inactive in the other large screens.

CCn1c(CNC(=O)COc2ccc(C(C)C)cc2)nnc1SCC(=O)Nc1ccc(F)cc1	RAM inhibit 10.0 (no result: WT yeast gro inh)
N=C1C(c2nc3ccccc3s2)=C(O)CN1NC(=O)c1c[nH]c2ccccc12	RAM inhibit 8.5 (no result: BB579 growth dn, Yeast life ext)
Cc1ccc(CCSc2ccc(C(C)C)cc2)cn1	WT yeast gro inh 74
COc1cc(S(=O)(=O)Nc2ccc(Br)cc2)ccc1N	none (no result: BB579 growth dn, Yeast life ext)
Cc1nnc(SCC(=O)Nc2nccs2)n(N)c1=O	none (no result: BB579 growth dn, Yeast life ext)
C=C(C(=O)c1ccccc1)C(C)C(=C)C(=O)c1ccccc1	Yeast life ext 46.3
C=CCC1c2cccc(C(=O)O)c2C(=O)N1c1cccc(C)c1 (centres undefined)	BB579 growth dn 61.9
CCCN(CCC)CCCNC(=O)CS(=O)Cc1nc(-c2ccc(OC)c(OC)c2)oc1C (centres undefined)	WT yeast gro inh 71
Cc1ccc(CCNc2ccc3ccccc3c2)cn1	none (no result: Yeast life ext)
Cn1cccc1C(=O)C(=O)Nc1ccc(F)c(F)c1	none (no result: BB579 growth dn, Yeast life ext)
S=C(NCc1ccco1)N1CCN(c2ccccc2Cl)CC1	WT yeast gro inh 72 (no result: BB579 growth dn, Yeast life ext)
O=C(O)c1ccccc1C(=O)c1ccc2c(c1)N(Cc1ccc(Cl)c(Cl)c1)C(=O)CO2	WT yeast gro inh 63 (no result: BB579 growth dn, Yeast life ext)
CCn1c2ccccc2c2nc3cc(OC)c(OC)cc3nc21	RAM inhibit 9.3
O=C1Nc2ccc(F)cc2C12Nc1ccccc1-c1nnc(SCc3ccccc3Cl)nc1O2 (centres undefined)	WT yeast gro inh 69
CCOC(=O)CSc1c(-c2cccs2)[nH]c2ccccc12	WT yeast gro inh 64.1
CCCCCC/C(C)=C1/SC(=S)NC1=O	BB579 growth dn 95.4, WT yeast gro inh 86.4
C/C=C/c1ccc(OCCCCOc2ccc(OC)cc2)c(OC)c1	RAM inhibit 10
CCCn1c(NC(=O)C2COc3ccccc3O2)nc2ccccc21 (centres undefined)	RAM inhibit 8.6
CCCCNC(=O)c1ccc(S(=O)(=O)c2ccc(Cl)cc2)c(NC(C)=O)c1	none
COc1ccc(C(=O)NCc2nnc(SCC(=O)Nc3nc4ccc(C)cc4s3)o2)cc1OC	none
O=C(NCCc1ccc(Cl)cc1)Nc1cccc(Cl)c1	WT yeast gro inh 61
CCCN(CC1CC1)C(=O)CSc1ncnc2sccc12	none (no result: BB579 growth dn, Yeast life ext)
O=C1c2ccccc2-c2n[nH]c(=O)c3ccc(N4CCCCC4)c1c23	WT yeast gro inh 62.8 (no result: BB579 growth dn, Yeast life ext)
O=C(CCl)Nc1cc(-c2ccccc2)nn1-c1ccccc1	none
Cc1ccc(C(=O)Nc2cc([N+](=O)[O-])ccc2C)cc1	none (no result: BB579 growth dn, Yeast life ext)
COc1ccc(Cc2nn3c(-c4ccccc4Br)nnc3s2)cc1	none
CCOC(=O)CCSCC(=O)N1N=C(c2cccs2)CC1c1ccc(C)cc1 (centres undefined)	RAM inhibit 9.3
CCOP(=O)(OCC)c1nc(/C=C/c2ccccc2)oc1NCc1ccccc1	WT yeast gro inh 83
Cc1cc(-c2nnc(CCC(=O)N3CCN(Cc4cccnc4)CC3)o2)c(C)o1	none (no result: BB579 growth dn, Yeast life ext)
COc1ccc(C(=O)NN(C)c2nc(-c3ccccc3)nnc2C(F)(F)F)cc1	WT yeast gro inh 64
CO/N=C\c1cc(C(=O)c2ccc(Cl)cc2Cl)cn1C	WT yeast gro inh 60.2 (no result: BB579 growth dn, Yeast life ext)
Nc1nc2ccc(S(=O)(=O)N3CCCCC3)cc2s1	WT yeast gro inh 70
Cc1ccc2nc(-c3ccc(NC(=O)COC(=O)c4ccco4)cc3)sc2c1	none
Cc1ccc(-c2cc(-c3n[nH]c(=S)n3C)c3ccccc3n2)cc1	WT yeast gro inh 70 (no result: BB579 growth dn, Yeast life ext)
COC(=O)c1sc(-c2ccccc2)cc1NC(=O)c1ccc(F)cc1	none
Cc1sc2nc3c4ccccc4c(NCc4ccco4)nn3c(=O)c2c1C	WT yeast gro inh 62.6
CCCC(=O)Nc1cc(C(F)(F)F)ccc1N1CCOCC1	none (no result: BB579 growth dn, Yeast life ext)
CCCCN1C2=C(C(=O)CCC2)C(c2ccc(Cl)c(Cl)c2)C2=C1c1ccccc1C2=O (centres undefined)	WT yeast gro inh 67
Cc1cc(NC(=S)N(Cc2ccc(Cl)cc2)Cc2ccc(C(=O)O)cc2)ccc1Cl	WT yeast gro inh 71 (no result: BB579 growth dn, Yeast life ext)
CCN(CC)S(=O)(=O)c1ccc(N2CCOCC2)c(NC(=O)c2ccc(C#N)cc2)c1	none (no result: BB579 growth dn, Yeast life ext)
CCCC(=O)OCC(=O)NCc1ccc(Cl)cc1	none (no result: BB579 growth dn, Yeast life ext)
COCCn1nnnc1C(C(C)C)N1CCSCC1 (centres undefined)	none (no result: BB579 growth dn, Yeast life ext)
N#Cc1cc(-c2ccccc2)cnc1Sc1ccccc1	RAM inhibit 9.2
O=C(COC(=O)c1ccc2[nH]c3c(c2c1)CCCC3)Nc1ccccc1	none
CCOc1ccc(CC(=O)C2=C(N3CCOCC3)CC(C)(C)CC2=O)cc1OCC	none (no result: BB579 growth dn, Yeast life ext)
CCCOc1ccc(NC(=O)CC2C(=O)N(C)C(=S)N2Cc2cccs2)cc1 (centres undefined)	none (no result: Yeast life ext)
O=C(NNS(=O)(=O)c1ccccc1[N+](=O)[O-])c1cccc([N+](=O)[O-])c1	none
Cc1ccccc1CC1(CO)CCCN(C(=O)CCCN2CCCCC2=O)C1 (centres undefined)	none (no result: BB579 growth dn, Yeast life ext)
COc1ccc(OC)c(C(=O)COC(=O)c2ccccc2O)c1	RAM inhibit 8.7
NC(=S)N/N=C\c1c2ccccc2cc2ccccc12	none
CC12COC3(C(=O)Nc4ccc5ccccc5c4)CC1CCC32C (centres undefined)	WT yeast gro inh 77.1 (no result: BB579 growth dn, Yeast life ext)
Clc1ccc(OCCSCc2nc3ccccc3[nH]2)cc1	WT yeast gro inh 79.3
CC(C)NS(=O)(=O)c1ccc2c(c1)NCC2	none
Cc1cccc(OCc2n[nH]c(=S)n2Cc2ccccc2)c1	WT yeast gro inh 65 (no result: BB579 growth dn, Yeast life ext)
COc1cccc(N2CCN(C(=S)NCc3ccco3)CC2)c1	none
O=C(Nc1cccc(S(=O)(=O)Nc2ccccc2F)c1)c1ccc2ccccc2n1	WT yeast gro inh 87 (no result: BB579 growth dn, Yeast life ext)
OCC1(Cc2cccc(C(F)(F)F)c2)CCN(Cc2cc(F)cc(F)c2)CC1	WT yeast gro inh 69 (no result: BB579 growth dn, Yeast life ext)
Cc1c(-c2nc(N)nc(Nc3ccc(F)cc3)n2)oc2ccccc12	none
COc1ccc(C(C)=O)cc1CSc1nnc(Nc2ccc(C)cc2C)s1	WT yeast gro inh 61.2
Cc1cc(C)c2oc(C(=O)Nc3ccc(S(=O)(=O)N4CCCC(C)C4)cc3)cc(=O)c2c1 (centres undefined)	RAM inhibit 9.2
COc1ccc(C(C)=O)cc1CSc1nnc(Nc2ccccc2C)s1	none
CCn1ccnc1CN1CCN(CC(C)C)C(CCO)C1 (centres undefined)	none (no result: BB579 growth dn, Yeast life ext)
CC(C)OCCCNc1ncnc2c1[nH]c1ccccc12	none
CSc1ccc(/C=C(/NC(=O)c2ccc(C)cc2)C(=O)Nc2cccc(C)c2)cc1	none
COC(=O)c1sc(S(=O)(=O)NCc2ccccc2)c(C(=O)OC)c1C	none
C=CCN(c1ccc(C(=O)Nc2ccc(NC(C)=O)cc2)cc1)S(C)(=O)=O	none (no result: BB579 growth dn, Yeast life ext)
O=C1/C(=C/c2ccccc2)CCCc2ccccc21	none

Compound activity deposited in PubChem BioAssay by SRMLSC.
